How the values were obtained:
Rattus norvegicus [1] = species on record: Rattus norvegicus; experiment: Time taken to reach the maximum BSR in male Wistar rats; assay type: functional
[2] = biological target: GABA-A receptor; anion channel; experiment: Inhibition of [35S]TBPS binding to Gamma-aminobutyric acid A receptor of rat brain membranes; assay type: cell membranes, Membrane
Rattus norvegicus [3] = species on record: Rattus norvegicus; experiment: Time required to gain the righting reflex in male Wistar rats; assay type: functional, organism-based
Mus musculus [4] = experiment: In vivo anaesthetic activity after intravenous administration in MF-1 mice was determined by loss of righting reflex using probit analysis; assay type: functional
Rattus norvegicus [5] = species on record: Rattus norvegicus; experiment: Burst suppression ratio (BSR) profile in male Wistar rats; assay type: functional
Outline: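 Male Wistar rats (218–420 g), with extradural electrodes implanted and at least 7 days recovery, lightly hand-restrained. IV injection over 10 s into a tail vein by computer-controlled infusion pump. […] BSR extracted from EEG. Read-outs: onset (first 0.25 s burst-suppression epoch), time to max BSR, time to 50% BSR decrease, time to regain righting reflex. Mean and SEM.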

Rattus norvegicus [6] = species on record: Rattus norvegicus; experiment: Maximum BSR reached in male Wistar rats; assay type: functional
Rattus norvegicus [7] = species on record: Rattus norvegicus; experiment: Time taken for 50% decrease in the BSR in male Wistar rats; assay type: functional
Rattus norvegicus [8] = species on record: Rattus norvegicus; experiment: Time to the first 0.25 s burst suppression epoch(onset of anaesthesa) in male Wistar rats; assay type: functional
Mus musculus [9] = experiment: In vivo anaesthetic activity after intravenous administration in MF-1 mice was determined by loss of righting reflex using probit analysis; Convulsant; assay type: functional, organism-based
[10] = tested on: GABA-A receptor; anion channel; experiment: Inhibition of [35S]TBPS binding to Gamma-aminobutyric acid A (GABA-A) receptor of rat whole brain membranes (inactive); assay type: cell membranes
Outline: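 Rat whole-brain membranes. Inhibition of [35S]TBPS radioligand binding at the GABA-A receptor. […] Means of three experiments.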

CC(C)c1cc(CN2CCOCC2)cc(C(C)C)c1O
Time to max. BSR (Rattus norvegicus [1]): 40 s | IC50 [2]: > 100 µM | Recovery time (Rattus norvegicus [3]): 3.8 min | HD50 (Mus musculus [4]): 32 µM/kg | BSR (Rattus norvegicus [5]): 51 µM/kg | Max BSR (Rattus norvegicus [6]): 54.9% | Offset time (Rattus norvegicus [7]): 1.7 min | Onset time (Rattus norvegicus [8]): 16.2 s

CCOC(=O)C1CCN(Cc2cc(C(C)C)c(O)c(C(C)C)c2)CC1
IC50 [2]: 31 µM | HD50 (Mus musculus [4]): 19 µM/kg

CC(C)c1cc(CN2CCOCC2)cc(C(C)C)c1
IC50 [2]: > 30 µM | HD50 (Mus musculus [9]): Convulsant

CC(C)c1cc(CCN2CCOCC2)cc(C(C)C)c1O
IC50 [2]: > 100 µM | HD50 (Mus musculus [4]): 35.8 µM/kg

CC(C)c1cc(CN(C)Cc2ccccc2)cc(C(C)C)c1O
IC50 [2]: > 10 µM | HD50 (Mus musculus [4]): 25.1 µM/kg

CCOC(=O)C1CCN(Cc2cc(C(C)C)c(N)c(C(C)C)c2)CC1
HD50 (Mus musculus [4]): 14.4 µM/kg | IC50 [10]: Not Active

CC(C)c1cc(CN2CCOCC2)cc(C(C)C)c1N(C)C
IC50 [2]: > 30 µM | HD50 (Mus musculus [4]): 83 µM/kg

CC(C)c1cc(C(=O)CN2CCSCC2)cc(C(C)C)c1O
IC50 [2]: > 10 µM | HD50 (Mus musculus [4]): 68.5 µM/kg

CC(=O)Nc1c(C(C)C)cc(CN2CCOCC2)cc1C(C)C
IC50 [2]: > 10 µM | HD50 (Mus musculus [4]): >282 µM/kg

CNc1c(C(C)C)cc(CN2CCOCC2)cc1C(C)C
IC50 [2]: > 100 µM | HD50 (Mus musculus [4]): 51 µM/kg

CC(C)c1cc(CN2CCOCC2)cc(C(C)C)c1N
IC50 [2]: > 100 µM | HD50 (Mus musculus [4]): 36.5 µM/kg

CC(C)c1cc(CN2CCSCC2)cc(C(C)C)c1N
IC50 [2]: > 100 µM | HD50 (Mus musculus [4]): 22.9 µM/kg

CC(C)c1cc(CN2CCSCC2)cc(C(C)C)c1O
IC50 [2]: 27.6 µM | HD50 (Mus musculus [4]): 25.5 µM/kg

CC(=O)N1CCN(Cc2cc(C(C)C)c(O)c(C(C)C)c2)CC1
IC50 [2]: > 100 µM | HD50 (Mus musculus [4]): 38.8 µM/kg

CC(C)c1cccc(C(C)C)c1O [PROPOFOL]
Time to max. BSR (Rattus norvegicus [1]): 30 s | Recovery time (Rattus norvegicus [3]): 5.2 min | HD50 (Mus musculus [4]): 68 µM/kg | Max BSR (Rattus norvegicus [6]): 55% | Offset time (Rattus norvegicus [7]): 1.4 min | Onset time (Rattus norvegicus [8]): 13.2 s

Source: ChEMBL document CHEMBL1134015 (Bioorg Med Chem Lett, 2001)
